Results: paper PMC2744899 (Journal of the American Chemical Society, 2009)
“And” between values parts separate entries of the source, which are not always exact repeats. Identical values can stand only once.

Assays:
[1] = tested on: scFv K7 displayed on the yeast cell-surface; assay: Fluorescence titration of dye into yeast surface-displayed K7; details: read-out: Kd Yeast-Displayed K7, 10^7 yeast cells, 1:1 binding model
[2] = Thermal bleaching by singlet oxygen from sodium molybdate and H2O2; format: physicochemical; details: for loss of absorbance (bleaching): free dye 1 μM
Method in brief: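 Singlet oxygen was generated thermally from 50 mM Na2MoO4 plus 9.8 mM H2O2 (final) at pH 9.0, with ionic strength matched to standard wash buffer. Reactions used 1 µM dye, free (in H2O or D2O, followed by absorbance) or with 1 µM K7. Spectra were taken before molybdate addition, then every 10 min for 40 min.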

[3] = Photobleaching of DIR/K7 by Xe lamp irradiation and fluoromodule regeneration; format: physicochemical
[4] = Photobleaching by direct irradiation; format: physicochemical; details: compare Figures 3 and 10, per photons absorbed per dye molecule

Row | Structure (SMILES) | Kd [1] | bleaching in the presence of K7 ([2]; [Dye] = [K7] = 1 μM, pH 9, 40 min) | loss of absorbance (bleaching) ([2]; no K7, 90% D2O, pH 9, 40 min) | loss of absorbance (bleaching) ([2]; no K7, H2O, pH 9, after 40 min reaction) | loss of DIR fluorescence after irradiation ([3]; 1:1 DIR/K7 at 250 nM, λ > 455 nm, 15 min, H2O) | fluorescence restored after addition of another equivalent of DIR ([3]; after 15 min irradiation, one equivalent (250 nM) fresh DIR added) | photobleaching efficiency relative to DIR and α-CN-DIR [4]
1 | CN1/C(=C/C=C/c2cc[n+](CCCS(=O)(=O)[O-])c3ccccc23)C(C)(C)c2ccccc21 [DIR, dimethylindole red] | 13.9 ± 3.2 nM | 20% | 74% | 42% | 55 (±7) % and 55% | 89 % of the original value | 
2 | CN1C(=Cc2cc[n+](C)c3ccccc23)Sc2ccccc21 [TO, thiazole orange] |  |  |  |  |  |  | > 100 fold
